Key:
[1] = Neurotoxic effects by rotarod test in mice.; assay type: ADME, organism-based; conditions: mouse, in vivo
In short: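 Rotorod test in mice after ip dosing in 30% polyethylene glycol (0.01 mL/g). TD50 from log probit analysis of dose–response data.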

Mus musculus [2] = species on record: Mus musculus; assay: Anticonvulsant activity in mice by maximal electroshock test.; assay type: functional
In short: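 Maximal electroshock applied through corneal electrodes after 0.9% NaCl drops on the eyes. Compound given ip in 30% polyethylene glycol (0.01 mL/g). Protection defined as no tonic hind-limb extension past 90°. ED50 from log probit analysis of dose–response data.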

Mus musculus [3] = species on record: Mus musculus; assay: Anticonvulsant activity in mice by inhibition of pentylenetetrazole induced seizures.; assay type: functional
[4] = biological target: GABA-A receptor; anion channel; assay: Binding affinity to picrotoxin site of the Gamma-aminobutyric acid receptor was measured using [35S]TBPS as radioligand; assay type: protein-complex assay
In short: (§1)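 Rat cerebral cortex membranes (female Sprague–Dawley) washed and held in 50 mM Tris-citrate pH 7.5. [35S]TBPS at 2 nM final, in NaBr. Incubated in triplicate for 90 min at 25 °C, then filtered and scintillation counted. Nonspecific binding with 10 μM TBPS or 100 μM picrotoxinin. IC50 by log probit from ≥5 concentrations; mean ± SEM of three experiments.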

[5] = biological target: GABA-A receptor; anion channel; assay: Binding affinity to picrotoxin site of Gamma-aminobutyric acid receptor using [35S]TBPS as radioligand; assay type: protein-complex assay, Rattus norvegicus; in short: as §1
Mus musculus [6] = species on record: Mus musculus; assay: Convulsant potency was determined by measuring the ability to produce seizures in mice; assay type: functional
In short: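 Compound given ip in 30% polyethylene glycol (0.01 mL/g body weight). Mice observed for 30 min for seizure activity. Value is the CD50 for clonic convulsions, from log probit analysis; 95% fiducial limits given.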

Mus musculus [7] = assay: Concentration of brain at 40 min was determined after the compound was administered intraperitoneally at a dose 259 mg/kg in mice; assay type: functional; conditions: route intraperitoneal
Mus musculus [8] = assay: Concentration of brain at 10 min was determined after the compound was administered intraperitoneally at a dose 259 mg/kg in mice; assay type: functional; conditions: route intraperitoneal
In short: (§2)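 Female CF-1 mice dosed ip and decapitated at the set time, n = 3. Cerebral cortex frozen and homogenized at 4 °C in chloroform:methanol 2:1 with an internal standard. Lower phase analysed by capillary GC-FID with splitless injection. Concentration taken from the ratio to the internal standard, corrected for detector response and wet weight. Mean ± SEM.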

Mus musculus [9] = assay: Concentration of brain at 20 min was determined after the compound was administered intraperitoneally at a dose 259 mg/kg in mice; assay type: functional; conditions: route intraperitoneal; in short: as §2
Mus musculus [10] = assay: Concentration of brain at 5 min was determined after the compound was administered intraperitoneally at a dose 259 mg/kg in mice; assay type: functional; conditions: route intraperitoneal; in short: as §2
Mus musculus [11] = assay: Concentration of brain at 30 min was determined after the compound was administered intraperitoneally at a dose 259 mg/kg in mice; assay type: functional; conditions: route intraperitoneal; in short: as §2

Structure (SMILES)	TD50 [1]	ED50 (Mus musculus [2])	ED50 (Mus musculus [3])	IC50 [4]	IC50 [5]	also measured
CC(C)C1(C(C)C)CCSC1=O	> 500 mg/kg	> 500 mg/kg	> 500 mg/kg	74 µM	–	–
CC(C)C1(C)CCOC1=O (stereo not given)	278 mg/kg	> 500 mg/kg	198 mg/kg	850 µM	–	–
CC(C)(C)C1CCOC1=O (stereo not given)	> 500 mg/kg	375 mg/kg	145 mg/kg	–	990 µM	–
CCC1(CC)CCSC1=O	285 mg/kg	374 mg/kg	104 mg/kg	260 µM	–	–
CC(C)C1CCOC1=O (stereo not given)	> 400 mg/kg	> 400 mg/kg	150 mg/kg	2000 µM	–	–
CC(C)(C)C1COC(=O)C1 (stereo not given)	–	–	–	–	13000 µM	CD50 (Mus musculus [6]): 5.5 mg/kg
CCC1(C)CSC(=O)C1 (stereo not given)	–	–	–	–	–	CD50 (Mus musculus [6]): 3.5 mg/kg
CCC1(CC)CCOC1=O	416 mg/kg	463 mg/kg	191 mg/kg	–	750 µM	–
CC1CCSC1=O (stereo not given)	–	91 mg/kg	91 mg/kg	4400 µM	–	–
CC1CCOC1=O (stereo not given)	> 500 mg/kg	> 500 mg/kg	> 500 mg/kg	> 10000 µM	–	–
CCC1(C)CC(=O)OC1(C)C (stereo not given)	–	–	–	–	22000 µM	CD50 (Mus musculus [6]): 8.2 mg/kg
CCC1CCOC1=O (stereo not given)	> 500 mg/kg	> 500 mg/kg	> 500 mg/kg	–	8500 µM	–
CC(C)C1(C)CCSC1=O (stereo not given)	> 500 mg/kg	> 500 mg/kg	154 mg/kg	140 µM	–	–
CCC1(C)CCSC1=O (stereo not given)	–	–	–	330 µM	–	–
CC(C)(C)C1CCSC1=O (stereo not given)	> 500 mg/kg	> 500 mg/kg	244 mg/kg	190 µM	–	–
CC(C)C1CCSC1=O (stereo not given)	> 500 mg/kg	> 500 mg/kg	145 mg/kg	–	260 µM	–
CC1(C)CCOC1=O	> 500 mg/kg	> 500 mg/kg	> 500 mg/kg	–	9200 µM	–
CCC1(C)COC(=O)C1 (stereo not given)	–	–	–	55000 µM	–	CD50 (Mus musculus [6]): 20 mg/kg
CC(C)C1(C(C)C)CCOC1=O	–	–	137 mg/kg	220 µM	–	–
CC(C)C1COC(=O)C1 (stereo not given)	–	–	–	42000 µM	–	CD50 (Mus musculus [6]): 15 mg/kg
CC1(C)CCSC1=O	220 mg/kg	369 mg/kg	208 mg/kg	920 µM	–	–
CCC1(C)CCOC1=O (stereo not given)	621 mg/kg	> 500 mg/kg	259 mg/kg	–	2300 µM	Brain concentration (Mus musculus [7]): 0.88 mM; Brain concentration (Mus musculus [8]): 1.83 mM; Brain concentration (Mus musculus [9]): 1.35 mM; Brain concentration (Mus musculus [10]): 2.97 mM; Brain concentration (Mus musculus [11]): 1.21 mM
CCC1CCSC1=O (stereo not given)	> 500 mg/kg	232 mg/kg	414 mg/kg	1500 µM	–	–

— ChEMBL document CHEMBL1125676, “Synthesis and structure-activity studies of alkyl-substituted gamma-butyrolactones and gamma-thiobutyrolactones: ligands for the picrotoxin receptor” (J Med Chem, 1991)
